These results are taken from ChEMBL document CHEMBL4014285, “Novel, highly potent systemic glucokinase activators for the treatment of Type 2 Diabetes Mellitus” (Bioorg Med Chem Lett, 2017).

For series [1], the target named is T1, Hexokinase-4 (Homo sapiens, UniProt P35557).
T1 sequence (P35557 whole entry): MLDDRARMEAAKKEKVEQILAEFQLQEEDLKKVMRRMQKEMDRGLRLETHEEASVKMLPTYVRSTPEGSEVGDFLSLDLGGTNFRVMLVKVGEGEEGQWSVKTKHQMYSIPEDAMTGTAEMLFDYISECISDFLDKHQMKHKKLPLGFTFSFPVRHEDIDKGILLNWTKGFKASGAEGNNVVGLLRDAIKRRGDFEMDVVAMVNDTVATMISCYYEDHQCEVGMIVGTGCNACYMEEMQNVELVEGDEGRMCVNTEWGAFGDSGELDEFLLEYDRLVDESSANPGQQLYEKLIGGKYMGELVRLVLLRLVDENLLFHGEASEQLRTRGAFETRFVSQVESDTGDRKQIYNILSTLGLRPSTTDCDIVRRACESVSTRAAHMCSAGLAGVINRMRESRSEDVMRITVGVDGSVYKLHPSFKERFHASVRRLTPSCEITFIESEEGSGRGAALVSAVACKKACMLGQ
Kind of series: Activation of recombinant human glucokinase assessed as conversion of D-glucose to D-glucose-6-phosphate in presence of 2.5 mM glucose by G6PDH coupled spectrophotometric assay. The method in brief:
(§1)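 Recombinant human GK; ATP-dependent D-glucose-6-phosphate formation from D-glucose at 2.5 or 10 mM, read by continuous glucose-6-phosphate dehydrogenase coupled spectrophotometry. Activators titrated at 1% DMSO final, DMSO as control. EC50 = concentration giving half of maximal increase in product formation; maximum activity expressed as percent velocity increase vs DMSO at saturating activator. Single titration.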

The target in series [2] is T2, Hexokinase-4 (Homo sapiens) (UniProt P35557).
T2 sequence (whole entry): T1 sequence (P35557 whole entry)
Kind of series: Activation of recombinant human glucokinase assessed as conversion of D-glucose to D-glucose-6-phosphate in presence of 2.5 mM glucose by G6PDH coupled spectrophotometric assay relative to control. The gist of the method: as §1

Series [3] addresses T1, Hexokinase-4. Kind of series: Activation of recombinant human glucokinase assessed as conversion of D-glucose to D-glucose-6-phosphate in presence of 10 mM glucose by G6PDH coupled spectrophotometric assay. The gist of the method:
as §1

Series [4] deals with T2, Hexokinase-4 (Homo sapiens). Kind of series: Activation of recombinant human glucokinase assessed as conversion of D-glucose to D-glucose-6-phosphate in presence of 10 mM glucose by G6PDH coupled spectrophotometric assay relative to control. The method in brief: as §1
Series [5] addresses T3, Hexokinase-4 (Rattus norvegicus, UniProt P17712).
T3 sequence (P17712 whole entry): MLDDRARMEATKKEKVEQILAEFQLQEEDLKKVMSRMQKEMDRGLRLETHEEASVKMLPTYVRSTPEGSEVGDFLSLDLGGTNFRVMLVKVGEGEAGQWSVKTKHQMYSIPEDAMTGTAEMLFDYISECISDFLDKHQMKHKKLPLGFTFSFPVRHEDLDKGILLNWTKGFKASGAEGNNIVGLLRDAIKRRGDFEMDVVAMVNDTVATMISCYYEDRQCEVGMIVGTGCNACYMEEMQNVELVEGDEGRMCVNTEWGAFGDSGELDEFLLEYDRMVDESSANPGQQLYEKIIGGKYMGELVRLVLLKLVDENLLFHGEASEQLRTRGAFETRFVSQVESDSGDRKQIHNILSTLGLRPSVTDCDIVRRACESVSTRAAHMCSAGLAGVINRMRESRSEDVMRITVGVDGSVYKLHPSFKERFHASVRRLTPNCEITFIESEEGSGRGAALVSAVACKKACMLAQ
Kind of series: Activation of glucokinase in rat INS-1 cells assessed as increase in D-2-deoxyglucose-6-phosphate level in presence of D-2-deoxyglucose by HILIC LC-MS method. It is filed as cell-based. The gist of the method:
(§2)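 GKACA cell assay in rat INS-1 Clone-13 insulinoma cells or freshly isolated primary rat hepatocytes; intracellular D-2-deoxyglucose-6-phosphate formed from exogenous D-2-deoxyglucose quantified by HILIC LC-MS; EC50 from a single titration.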

Series [6] concerns the target T3, Hexokinase-4. Kind of series: Activation of glucokinase in primary rat hepatocytes assessed as increase in D-2-deoxyglucose-6-phosphate level in presence of D-2-deoxyglucose by HILIC LC-MS method. Type of series: cell-based. The method in brief: as §2
A short description of series [7]: Solubility of the compound at pH 7. The conditions noted are these: buffer. Type of series: physicochemical.
Series [8] in a line: Solubility of the compound at pH 2. It is filed as physicochemical. The conditions noted are these: buffer.
Series [9] concerns Mus musculus. Kind of series: Antidiabetic activity in HFD-fed C57BL/6 mouse assessed as decrease in blood glucose level at 0.03 mg/kg, po measured after 30 mins. Type of series: functional, organism-based. The method in brief:
(§3)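 C57BL/6 mice fed high fat diet for 3 weeks, baseline blood glucose ~200 mg/dl, dosed orally at 0.01, 0.03 and 0.1 mg/kg. Blood glucose followed from 30 min through 4 h post dose, with blood glucose AUC over the period; plasma insulin also measured.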

The subject of series [10] is Mus musculus. Kind of series: Antidiabetic activity in HFD-fed C57BL/6 mouse assessed as reduction in blood glucose AUC at 0.03 to 0.1 mg/kg, po measured at 4 hrs post dose. It is filed as functional, organism-based. The gist of the method:
as §3

For series [11], the system named is Mus musculus. Kind of series: Antidiabetic activity in HFD-fed C57BL/6 mouse assessed as increase in plasma insulin level at 0.03 to 0.1 mg/kg, po. It is filed as functional, organism-based. The method in brief:
as §3

In brackets after ≈: the same amount, converted by molar mass. Activity calls are given as the source filed them. The rule behind the calls is not given here. A value given as a limit tells only on which side of the number the result lay.

By EC50 is commonly meant the concentration at which the effect is half-maximal. In the case of `CCOC(=O)c1ccc(Oc2cc3cc(-c4ccc(C(F)(F)F)cn4)[nH]c3cc2C2CCC(=O)N2C)cc1` (stereo not given), the EC50 at Hexokinase-4 [1] worked out at 4.8 nM; on Hexokinase-4 [3] it was 9.2 nM; on Hexokinase-4 [5], 22 nM; at Hexokinase-4 [6], 232 nM. For the same molecule, the results for the %max in series [2] and in [4] were 452% and 123%, respectively.
For `CCS(=O)(=O)c1ccc(Oc2cc3cc(-c4ccc(C(F)(F)F)cn4)[nH]c3cc2C2CCC(=O)N2C)cc1` (stereo not given), the EC50 at Hexokinase-4 [1] is 2 nM; at Hexokinase-4 [3], 1.4 nM; at Hexokinase-4 [5], 1.7 nM; on Hexokinase-4 [6] it was 174 nM. Also, the results for the %max in series [2] and in series [4] were 602% and 158%, respectively.
Usually solubility stands for the dissolved amount per volume that the medium holds. Low readings indicate little dissolved substance, high ones much dissolved substance. Consider `CN1C(=O)CCC1c1cc2[nH]c(-c3ccc(C(F)(F)F)cn3)cc2cc1Oc1ccc(C(=O)O)cc1` (stereo not given), for which the EC50 on Hexokinase-4 [1] was 24 nM; on Hexokinase-4 [3] it was 9.6 nM; at Hexokinase-4 [5], 2110 nM; at Hexokinase-4 [6], 728 nM. Further, the %max in series [2] was 683%; in series [4] it was 179%. The figures for the solubility in series [7] and in series [8] were 113 µM (≈ 56 µg/mL) and 5 µM (≈ 2.48 µg/mL), respectively.
As to `COC(=O)c1ccc(-c2cc3cc(Oc4ccc(S(C)(=O)=O)nc4)c(C4CCC(=O)N4C)cc3[nH]2)nc1` (racemic), the half-maximal effective concentration (EC50) on Hexokinase-4 [1] was 8.2 nM; on Hexokinase-4 [3], 3.4 nM; at Hexokinase-4 [5], 7.8 nM; on Hexokinase-4 [6], 20 nM. Moreover, the %max in series [2] came to 739%; in series [4], 184%.
Regarding `Cc1cnc(-c2cc3cc(Oc4ccc(S(C)(=O)=O)nc4)c(C4CCC(=O)N4C)cc3[nH]2)s1` (single isomer, unassigned) [listing 1 of 2 here], the half-maximal effective concentration (EC50) on Hexokinase-4 [1] was 4.5 nM; on Hexokinase-4 [3], 3.8 nM; on Hexokinase-4 [5], 21 nM; at Hexokinase-4 [6], 16 nM.
Regarding `Cc1cnc(-c2cc3cc(Oc4ccc(S(C)(=O)=O)nc4)c(C4CCC(=O)N4C)cc3[nH]2)s1` (single isomer, unassigned) [listing 2 of 2 here], the %max stood at 620% in series [2] and 168% in series [4].
Take `CN1C(=O)CCC1c1cc2[nH]c(-c3ccccn3)cc2cc1Oc1ccc(S(C)(=O)=O)nc1` (single isomer, unassigned; ent-1): the values for the %max in series [2] and in series [4] were 784% and 193%, respectively. The outcome in the series on Mus musculus [9], in the series with Mus musculus [10] and with Mus musculus [11] was Active.
For `CN1C(=O)CCC1c1cc2[nH]c(-c3ccc(C(F)(F)F)cn3)cc2cc1Oc1ccc(S(C)(=O)=O)nc1` (single isomer, unassigned; ent-2) [listing 1 of 2 here], the EC50 worked out at 86 nM on Hexokinase-4 [1], 31 nM on Hexokinase-4 [3], 375 nM on Hexokinase-4 [5] and 199 nM on Hexokinase-4 [6].
For the molecule `CN1C(=O)CCC1c1cc2[nH]c(-c3ccc(C(F)(F)F)cn3)cc2cc1Oc1ccc(S(C)(=O)=O)nc1` (single isomer, unassigned; ent-2) [listing 2 of 2 here], the %max in series [2] stood at 583%; in series [4], 141%.
Take `CN1C(=O)CCC1c1cc2[nH]c(-c3ccccn3)cc2cc1Oc1ccc(S(C)(=O)=O)nc1` (stereo in doubt; 1-en) [listing 1 of 2 here]: the half-maximal effective concentration (EC50) turned out to be 4.2 nM on Hexokinase-4 [1], 0.8 nM on Hexokinase-4 [3], 33 nM on Hexokinase-4 [5] and 93 nM on Hexokinase-4 [6].
`CN1C(=O)CCC1c1cc2[nH]c(-c3ccccn3)cc2cc1Oc1ccc(S(C)(=O)=O)nc1` (stereo in doubt; 1-en) [listing 2 of 2 here]: the %max in series [2] was found to be 628%; in series [4], 158%.
`Cc1cnc(-c2cc3cc(Oc4ccc(S(C)(=O)=O)nc4)c(C4CCC(=O)N4C)cc3[nH]2)s1` (stereo in doubt; 2-en) [listing 1 of 2 here]: the concentration giving a half-maximal response (EC50) on Hexokinase-4 [1] was determined as 5.5 nM; on Hexokinase-4 [3] it was 1 nM; on Hexokinase-4 [5] it was 37 nM; on Hexokinase-4 [6] it was 77 nM.
Regarding `Cc1cnc(-c2cc3cc(Oc4ccc(S(C)(=O)=O)nc4)c(C4CCC(=O)N4C)cc3[nH]2)s1` (stereo in doubt; 2-en) [listing 2 of 2 here], the results for the %max in series [2] and in series [4] were 482% and 132%, respectively.
In the case of `CN1C(=O)CCC1c1cc2[nH]c(-c3cnccn3)cc2cc1Oc1ccc(S(C)(=O)=O)nc1` (stereo in doubt; 3) [listing 1 of 2 here], the EC50 at Hexokinase-4 [1] was determined as 4.5 nM; at Hexokinase-4 [3], 4.2 nM; on Hexokinase-4 [5], 7.2 nM; at Hexokinase-4 [6] it was 23 nM.
On to `CN1C(=O)CCC1c1cc2[nH]c(-c3cnccn3)cc2cc1Oc1ccc(S(C)(=O)=O)nc1` (stereo in doubt; 3) [listing 2 of 2 here], for which the %max is 713% in [2] and 188% in series [4].
Consider `CN1C(=O)CCC1c1cc2[nH]c(-c3cnccn3)cc2cc1Oc1ccc(S(C)(=O)=O)nc1` (stereo in doubt; 3-en) [listing 1 of 2 here], for which the EC50 on Hexokinase-4 [1] is 48 nM; at Hexokinase-4 [3], 18 nM; on Hexokinase-4 [5] it was 247 nM; on Hexokinase-4 [6] it was 1510 nM.
Regarding `CN1C(=O)CCC1c1cc2[nH]c(-c3cnccn3)cc2cc1Oc1ccc(S(C)(=O)=O)nc1` (stereo in doubt; 3-en) [listing 2 of 2 here], the %max in series [2] stood at 577%; in series [4], 155%.
On to `CN1C(=O)CCC1c1cc2[nH]c(-c3ccc(C(C)(C)O)cn3)cc2cc1Oc1ccc(S(C)(=O)=O)nc1` (stereo in doubt; 4) [listing 1 of 2 here], for which the half-maximal effective concentration (EC50) turned out to be 4.8 nM at Hexokinase-4 [1], 2.1 nM at Hexokinase-4 [3], 3.9 nM on Hexokinase-4 [5] and 5.2 nM on Hexokinase-4 [6].
On to `CN1C(=O)CCC1c1cc2[nH]c(-c3ccc(C(C)(C)O)cn3)cc2cc1Oc1ccc(S(C)(=O)=O)nc1` (stereo in doubt; 4) [listing 2 of 2 here], for which the %max in series [2] was found to be 739%; in series [4] it was 173%.
Regarding `CN1C(=O)CCC1c1cc2[nH]c(-c3ccc(C(C)(C)O)cn3)cc2cc1Oc1ccc(S(C)(=O)=O)nc1` (stereo in doubt; 4-en) [listing 1 of 2 here], the concentration for a half-maximal effect (EC50) amounted to 31 nM at Hexokinase-4 [1], 9.8 nM at Hexokinase-4 [3], 38 nM at Hexokinase-4 [5] and 34 nM on Hexokinase-4 [6].
As to `CN1C(=O)CCC1c1cc2[nH]c(-c3ccc(C(C)(C)O)cn3)cc2cc1Oc1ccc(S(C)(=O)=O)nc1` (stereo in doubt; 4-en) [listing 2 of 2 here], the %max in series [2] stood at 581%; in series [4] it was 132%.
With `CN1C(=O)CCC1c1cc2[nH]c(-c3ccc(C(F)(F)F)cn3)cc2cc1Oc1ccc(S(C)(=O)=O)nc1` (stereo in doubt; 5) [listing 1 of 2 here], the EC50 on Hexokinase-4 [1] was 2.4 nM; on Hexokinase-4 [3], less than 0.85 nM; at Hexokinase-4 [5], 2.5 nM; on Hexokinase-4 [6] it was 2.7 nM.
In the case of `CN1C(=O)CCC1c1cc2[nH]c(-c3ccc(C(F)(F)F)cn3)cc2cc1Oc1ccc(S(C)(=O)=O)nc1` (stereo in doubt; 5) [listing 2 of 2 here], the %max in series [2] was determined as 764%; in [4], 174%.
